Consider 3 compounds from publication PMC5099076 (Journal of medicinal chemistry, 2015).

Each structure is given as a SMILES string.

For one series, the target named is T1, PIF pocket of PDK1 (Homo sapiens, UniProt O15530).
T1 sequence (O15530 1-556): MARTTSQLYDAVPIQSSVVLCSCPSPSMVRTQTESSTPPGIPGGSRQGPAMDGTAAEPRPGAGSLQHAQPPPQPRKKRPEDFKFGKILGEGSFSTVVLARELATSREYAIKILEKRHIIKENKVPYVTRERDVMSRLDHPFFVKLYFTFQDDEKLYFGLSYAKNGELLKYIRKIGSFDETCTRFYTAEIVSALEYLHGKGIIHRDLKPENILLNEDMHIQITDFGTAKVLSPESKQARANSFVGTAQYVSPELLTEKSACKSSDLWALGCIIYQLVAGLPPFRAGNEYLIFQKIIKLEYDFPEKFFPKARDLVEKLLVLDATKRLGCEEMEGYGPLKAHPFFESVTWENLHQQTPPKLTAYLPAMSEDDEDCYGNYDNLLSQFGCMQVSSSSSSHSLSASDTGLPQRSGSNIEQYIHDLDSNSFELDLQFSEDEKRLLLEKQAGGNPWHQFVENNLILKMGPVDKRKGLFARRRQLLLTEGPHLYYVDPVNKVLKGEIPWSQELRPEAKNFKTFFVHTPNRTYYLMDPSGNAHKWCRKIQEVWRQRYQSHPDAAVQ
The experiment in a line: Fluorescence polarization. The class given is binding.

The test system of a further series is cruzain. The experiment in a line: Cruzain assay. The class given is biochemical. To be noted: unrelated enzyme, test for aggregation-based mechanism. The method, boiled down: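 Test compound preincubated 5 min with 0.8 nM cruzain in 100 mM sodium acetate, pH 5.5, 5 mM DTT, with 0.01% Triton X-100 added where indicated. Reaction started with Z-FR-AMC; final 0.4 nM cruzain, 2.5 μM substrate, 0.5% DMSO. Fluorescence increase (ex 355/em 460 nm) recorded over 5 min. Run in duplicate; DMSO-only controls.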

For the next series, the target named is T2, PDK1 (Homo sapiens, UniProt O15530).
T2 sequence (O15530 1-556): T1 sequence (O15530 1-556)
The class given is biochemical. To be noted: short peptide substrate, in vitro.

A short description of the next series: Dynamic light scattering. The format is physicochemical. As to conditions: under assay conditions. In short, it runs like this: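 Concentrated DMSO stocks of test compound diluted in assay buffer to a final 3.2% DMSO. Light scattering read with a 55 mW laser at 826.6 nm, 100% laser power, detector at 90°. Single-point measurements reported.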

For `O=C(O)C/C(=C/c1cccc(C(F)(F)F)c1)c1nc2ccccc2o1` [compound 2], the “Binding to PDK1 (in words)” value on PIF pocket of PDK1 (FP competitive binding assay) was “negligible”.

As to `Cc1ccc(OCCSc2nc3ccccc3n2CC(=O)O)c(C)c1` [compound 1], the “Nonspecific inhibition of cruzain” value in the series with cruzain is reported as “nor did either compound nonspecifically inhibit”. Moreover, at PIF pocket of PDK1 (binding energy (ΔG, kcal/mol) per non-hydrogen atom), the “LE (ligand efficiency)” value was 0.25 kcal/mol per non-hydrogen atom. For the same compound, the “Maximal stimulation of PDK1 activity” value on PDK1 was ~ 1.8 fold. The “Formation of colloidal aggregates” value in the series “Dynamic light scattering” is “Neither compound formed colloidal aggregates”.

As for `O=P(O)(O)[C@H](NC[C@@H]1CCCc2ccccc21)c1ccc(F)cc1` [compound 3], in the series with cruzain, the “Nonspecific inhibition of cruzain” value is listed as “nor did either compound nonspecifically inhibit”. Further, the “Maximal stimulation of PDK1 activity” value at PDK1 is listed as ~ 1.8 fold. Moreover, the “Formation of colloidal aggregates” value in the series “Dynamic light scattering” is “Neither compound formed colloidal aggregates”.
